Data reported in ChEMBL document CHEMBL2417386, “Novel conjugated quinoline-indoles compromise Plasmodium falciparum mitochondrial function and show promising antimalarial activity” (J Med Chem, 2013).

Legend:
Plasmodium falciparum [1] = experiment: Antimalarial activity against mid to late trophozoite stage of Plasmodium falciparum 3D7 infected in RBC assessed as nonviable parasite at 3 uM after 0.5 hrs by SYTO 61 staining-based flow cytometric analysis relative to untreated control; format: functional
Plasmodium falciparum [2] = experiment: Gametocytocidal activity against synchronous stage 1 to 3 of transgenic Plasmodium falciparum NF54 gametocyte harboring pfs16 promoter assessed as parasite viability after 72 hrs by luciferase reporter gene assay; format: functional, organism-based; details: NF54, 72 h
Plasmodium falciparum [3] = experiment: Antimalarial activity against mid to late trophozoite stage of Plasmodium falciparum 3D7 infected in RBC assessed as nonviable parasite at 15 uM after 0.5 hrs by SYTO 61 staining-based flow cytometric analysis relative to untreated control; format: functional
Plasmodium falciparum [4] = experiment: Antimalarial activity against Plasmodium falciparum 3D7 infected in RBC assessed as growth inhibition after 48 hrs by SYBR Green-I fluorescence assay; format: functional, organism-based; details: 3D7, 48 h
Summary of the method: (§1)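 Parasite-infected red cells exposed to compound for 48 h; growth read by SYBR Green-I fluorescence; IC50 derived. Where a ± is given, it is the standard deviation of three individual experiments.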

[5] = Dissociation constant, pKa of the compound at 50 uM by spectrophotometric analysis; format: physicochemical
Plasmodium falciparum [6] = experiment: Antimalarial activity against mid to late trophozoite stage of Plasmodium falciparum 3D7 infected in RBC assessed as abnormal mitochondria at 15 uM after 0.5 hrs by MitoTracker Red CMXRos-based fluorescence microscopic analysis relative to untreated control; format: functional
[7] = Inhibition of beta-hematin formation after 24 hrs by spectrophotometric analysis in presence of nonidet P40; format: functional
[8] = Selectivity index, ratio of IC50 for HEK293 cells to IC50 for Plasmodium falciparum 3D7 after 72 hrs; format: toxicity, cell-based; details: human, read-out: Ratio IC50
Summary of the method: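 Parasite (3D7) viability assay and HEK293 viability assay, each with a 72 h exposure. Index taken as the ratio of the IC50 values, HEK293 over 3D7.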

Plasmodium falciparum [9] = experiment: Antimalarial activity against mid to late trophozoite stage of Plasmodium falciparum 3D7 infected in RBC assessed as nonviable parasite at 0.6 uM after 0.5 hrs by SYTO 61 staining-based flow cytometric analysis relative to untreated control; format: functional
Plasmodium falciparum [10] = experiment: Antimalarial activity against mid to late trophozoite stage of Plasmodium falciparum 3D7 infected in RBC assessed as abnormal mitochondria at 3 uM after 0.5 hrs by MitoTracker Red CMXRos-based fluorescence microscopic analysis relative to untreated control; format: functional
Plasmodium falciparum [11] = experiment: Antimalarial activity against mid to late trophozoite stage of Plasmodium falciparum 3D7 infected in RBC assessed as abnormal mitochondria at 0.6 uM after 0.5 hrs by MitoTracker Red CMXRos-based fluorescence microscopic analysis relative to untreated control; format: functional
Plasmodium falciparum [12] = experiment: Gametocytocidal activity against synchronous stage 4 to 5 of transgenic Plasmodium falciparum NF54 gametocyte harboring pfs16 promoter assessed as parasite viability after 72 hrs by MitoTracker Red CMXRos-based assay; format: functional, organism-based; details: NF54, 72 h
Plasmodium falciparum [13] = experiment: Antimalarial activity against Plasmodium falciparum K1 infected in RBC assessed as growth inhibition after 48 hrs by SYBR Green-I fluorescence assay; format: functional, organism-based; details: K1, 48 h; summary of the method: as §1

`Nc1cc(/C=C/c2c[nH]c3ccccc23)nc2ccccc12` gave an Activity (Plasmodium falciparum [1]) of 77%, an IC50 (Plasmodium falciparum [2]) of 370 nM and an Activity (Plasmodium falciparum [3]) of 88%. It also gave an IC50 (Plasmodium falciparum [4]) of 200 nM, a pKa at 50 µM [5] of 9.5 and an Activity (Plasmodium falciparum [6]) of 93%. The IC50 [7] was over 4 mM, the selectivity ratio at 72 h [8] was 79 and the Activity (Plasmodium falciparum [9]) was 46%. It also gave an Activity (Plasmodium falciparum [10]) of 66%, an Activity (Plasmodium falciparum [11]) of 27% and an IC50 (Plasmodium falciparum [12]) of 1400 nM. It also gave an IC50 (Plasmodium falciparum [13]) of 390 nM.
